Experimental data from ChEMBL document CHEMBL1122395, “Tetracyclic chromophoric analogues of actinomycin D: synthesis, structure elucidation and interconvertibility from one form to another, antitumor activity, and structure-activity relationships” (1983).
Values after ≈ are worked out from the molar mass of the structure shown. Starred links: 1 amine or outer side, 2 acyl side, 3 side chain; linkers in the order of their positions; H or OH if unused. Positions of bridges follow the written chain, without caps; N, C: chain ends. Non-standard residues stand in square brackets, D forms with d. Residues, ends and D or L forms follow the SMILES beside them. Chains are numbered I, II in the order given. Actinocin(1to9) = Cc1c2oc3c(C)ccc(C(=O)[*:2])c3nc-2c(C(=O)[*:1])c(N)c1=O; NMeV = CN[C@H](C(=O)O)C(C)C; Sar = CNCC(=O)O

Experiments:
Mus musculus = species on record: Mus musculus; assay: Male CDF1 hybrid treated mice out of seven which survived over 60 days after the treatment.; assay type: functional
In short: (§1)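 Male CDF1 mice, seven per group, given 10^6 P388 cells ip on day 0. Drugs were given ip in 10% Me2SO-saline on days 1, 5 and 9, with solutions kept at 0-4 °C, protected from light and checked for homogeneity by HPLC. A range of doses was run and the optimal nontoxic dose reported. Read-outs were median survival time, percent increase in life span, and cures (over-60-day survivors, average of two experiments).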

CCRF-CEM = assay: Growth inhibitory activity against human lymphoblastic leukemia cells(CCRF-CEM); assay type: functional; conditions: read-out: ID50 (the source's name)
In short: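 Log-phase human lymphoblastic leukemia CCRF-CEM cells grown in suspension culture. Compounds dissolved in Me2SO, final growth medium contained 5% Me2SO. Test solutions kept at 0-4 °C, protected from light, homogeneity checked by HPLC before testing. ID50 reported in ng/mL.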

P388 [1] = assay: Median survival time observed in P-388 cells infected male CDF1 hybrid mice after intraperitoneal administration at 600 ug/kg optimal dose; assay type: functional, Mus musculus; in short: as §1
P388 [2] = assay: Percent increase in life span observed in P-388 cells infected male CDF1 hybrid mice after intraperitoneal administration at 600 ug/kg optimal dose; assay type: functional, Mus musculus; in short: as §1
P388 [3] = assay: Median survival time observed in P-388 cells infected male CDF1 hybrid mice after intraperitoneal administration at 1200 ug/kg optimal dose; assay type: functional, Mus musculus; in short: as §1
P388 [4] = assay: Percent increase in life span observed in P-388 cells infected male CDF1 hybrid mice after intraperitoneal administration at 1200 ug/kg optimal dose; assay type: functional, Mus musculus; in short: as §1
P388 [5] = assay: Percent increase in life span observed in P-388 cells infected male CDF1 hybrid mice after intraperitoneal administration at 450 ug/kg optimal dose; assay type: functional, Mus musculus; in short: as §1
P388 [6] = assay: Median survival time observed in P-388 cells infected male CDF1 hybrid mice after intraperitoneal administration at 450 ug/kg optimal dose; assay type: functional, Mus musculus; in short: as §1
P388 [7] = assay: Median survival time observed in P-388 cells infected male CDF1 hybrid mice after intraperitoneal administration at 900 ug/kg optimal dose; assay type: functional, Mus musculus; in short: as §1
P388 [8] = assay: Percent increase in life span observed in P-388 cells infected male CDF1 hybrid mice after intraperitoneal administration at 900 ug/kg optimal dose; assay type: functional, Mus musculus; in short: as §1
Nucleic Acid = assay: (§2) Melting temperature of DNA-drug complex minus melting temperature of purified calf-thymus DNA; assay type: functional; conditions: Bos taurus
In short: (§3)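 Calf-thymus DNA, purified. ΔTm is the Tm of the DNA-drug complex minus the Tm of DNA alone. Medium was 0.01 M phosphate buffer, pH 7.0, with EDTA.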

P388 [9] = assay: Median survival time observed in P-388 cells infected male CDF1 hybrid mice after intraperitoneal administration at 750 ug/kg optimal dose; assay type: functional, Mus musculus; in short: as §1
P388 [10] = assay: Percent increase in life span observed in P-388 cells infected male CDF1 hybrid mice after intraperitoneal administration at 750 ug/kg optimal dose; assay type: functional, Mus musculus; in short: as §1
P388 [11] = assay: Median survival time observed in P-388 cells infected male CDF1 hybrid mice after intraperitoneal administration at 125 ug/kg optimal dose; assay type: functional, Mus musculus; in short: as §1
Bos taurus = species on record: Bos taurus; assay: as §2; assay type: functional; in short: as §3
P388 [12] = assay: Percent increase in life span observed in P-388 cells infected male CDF1 hybrid mice after intraperitoneal administration at 125 ug/kg optimal dose; assay type: functional, Mus musculus; in short: as §1
P388 [13] = assay: Percent increase in life span observed in P-388 cells infected male CDF1 hybrid mice after intraperitoneal administration at 1800 ug/kg optimal dose; assay type: functional, Mus musculus; in short: as §1
P388 [14] = assay: Median survival time observed in P-388 cells infected male CDF1 hybrid mice after intraperitoneal administration at 1800 ug/kg optimal dose; assay type: functional, Mus musculus; in short: as §1

`Cc1ccc(C(=O)N[C@@H]2C(=O)N[C@H](C(C)C)C(=O)N3CCC[C@H]3C(=O)N(C)CC(=O)N(C)[C@@H](C(C)C)C(=O)O[C@@H]2C)c2c1Oc1c(c(C(=O)N[C@@H]3C(=O)N[C@H](C(C)C)C(=O)N4CCC[C@H]4C(=O)N(C)CC(=O)N(C)[C@@H](C(C)C)C(=O)O[C@@H]3C)c3nc(-c4ccccc4)c(=O)oc3c1C)N2` showed a Cures (Mus musculus) of 2, an IC50 (CCRF-CEM) of 0.44 µg/mL (≈ 0.321 µM) and an MST (P388 [1]) of 45 days. It also gave an ILS (P388 [2]) of 309%.

`CCCCCCc1nc2c(C(=O)N[C@@H]3C(=O)N[C@H](C(C)C)C(=O)N4CCC[C@H]4C(=O)N(C)CC(=O)N(C)[C@@H](C(C)C)C(=O)O[C@@H]3C)c3c(c(C)c2oc1=O)Oc1c(C)ccc(C(=O)N[C@@H]2C(=O)N[C@H](C(C)C)C(=O)N4CCC[C@H]4C(=O)N(C)CC(=O)N(C)[C@@H](C(C)C)C(=O)O[C@@H]2C)c1N3` gave a Cures (Mus musculus) of 0, an IC50 (CCRF-CEM) of 2.08 µg/mL (≈ 1.51 µM) and an MST (P388 [3]) of 25 days. For the same molecule, the ILS (P388 [4]) was 127%.

In the case of `Cc1nc2c(C(=O)N[C@@H]3C(=O)N[C@H](C(C)C)C(=O)N4CCC[C@H]4C(=O)N(C)CC(=O)N(C)[C@@H](C(C)C)C(=O)O[C@@H]3C)c3nc4c(C(=O)N[C@@H]5C(=O)N[C@H](C(C)C)C(=O)N6CCC[C@H]6C(=O)N(C)CC(=O)N(C)[C@@H](C(C)C)C(=O)O[C@@H]5C)cc(=O)c(C)c-4oc3c(C)c2o1`, the Cures (Mus musculus) is reported as 1, the IC50 (CCRF-CEM) is reported as 0.23 µg/mL (≈ 0.178 µM) and the ILS (P388 [5]) is reported as 182%. For the same molecule, the MST (P388 [6]) was 31 days.

In the case of `Cc1ccc(C(=O)N[C@@H]2C(=O)N[C@H](C(C)C)C(=O)N3CCC[C@H]3C(=O)N(C)CC(=O)N(C)[C@@H](C(C)C)C(=O)O[C@@H]2C)c2c1Oc1c(c(C(=O)N[C@@H]3C(=O)N[C@H](C(C)C)C(=O)N4CCC[C@H]4C(=O)N(C)CC(=O)N(C)[C@@H](C(C)C)C(=O)O[C@@H]3C)c3nc(-c4cccc(Cl)c4)c(=O)oc3c1C)N2`, the Cures (Mus musculus) is reported as 0, the IC50 (CCRF-CEM) is reported as 1.6 µg/mL (≈ 1.14 µM) and the MST (P388 [1]) is reported as 29 days. It also gave an ILS (P388 [2]) of 164%.

With `Cc1c2oc3c(C)c4oc(-c5c(F)c(F)c(F)c(F)c5F)nc4c(C(=O)N[C@@H]4C(=O)N[C@H](C(C)C)C(=O)N5CCC[C@H]5C(=O)N(C)CC(=O)N(C)[C@@H](C(C)C)C(=O)O[C@@H]4C)c3nc-2c(C(=O)N[C@@H]2C(=O)N[C@H](C(C)C)C(=O)N3CCC[C@H]3C(=O)N(C)CC(=O)N(C)[C@@H](C(C)C)C(=O)O[C@@H]2C)cc1=O` the MST (P388 [7]) was 3 days, the ILS (P388 [8]) was 172% and the Cures (Mus musculus) was 1. It also gave an IC50 (CCRF-CEM) of 0.63 µg/mL (≈ 0.435 µM).

`Cc1nc2c(C(=O)N[C@H]3C(=O)N[C@H](C(C)C)C(=O)N4CCC[C@H]4C(=O)N(C)CC(=O)N(C)[C@@H](C(C)C)C(=O)O[C@H]3C)c3c(c(C)c2o1)Oc1c(C)ccc(C(=O)N[C@@H]2C(=O)N[C@H](C(C)C)C(=O)N4CCC[C@H]4C(=O)N(C)CC(=O)N(C)[C@@H](C(C)C)C(=O)O[C@@H]2C)c1N3` showed a ΔTm (Nucleic Acid) of 0 °C.

With `Cc1c2oc3c(C)c4oc(-c5ccccc5)nc4c(C(=O)N[C@@H]4C(=O)N[C@H](C(C)C)C(=O)N5CCC[C@H]5C(=O)N(C)CC(=O)N(C)[C@@H](C(C)C)C(=O)O[C@@H]4C)c3nc-2c(C(=O)N[C@@H]2C(=O)N[C@H](C(C)C)C(=O)N3CCC[C@H]3C(=O)N(C)CC(=O)N(C)[C@@H](C(C)C)C(=O)O[C@@H]2C)cc1=O` the MST (P388 [9]) was 44 days, the Cures (Mus musculus) was 2 and the IC50 (CCRF-CEM) was 0.31 µg/mL (≈ 0.228 µM). For the same molecule, the ILS (P388 [10]) was 300%.

`Cc1c2oc3c(C)ccc(C(=O)N[C@@H]4C(=O)N[C@H](C(C)C)C(=O)N5CCC[C@H]5C(=O)N(C)CC(=O)N(C)[C@@H](C(C)C)C(=O)O[C@@H]4C)c3nc-2c(C(=O)N[C@@H]2C(=O)N[C@H](C(C)C)C(=O)N3CCC[C@H]3C(=O)N(C)CC(=O)N(C)[C@@H](C(C)C)C(=O)O[C@@H]2C)c(N)c1=O` [DACTINOMYCIN] (I: T[dV]P[Sar][NMeV] / II: T[dV]P[Sar][NMeV]; ester I:1-I:C, II:1-II:C; linker I:N-II:N via Actinocin(1to9)) showed a Cures (Mus musculus) of 1, an IC50 (CCRF-CEM) of 0.04 µg/mL (≈ 0.0319 µM) and an MST (P388 [11]) of 26 days. The ΔTm (Bos taurus) was 7.1 °C and the ILS (P388 [12]) was 136%.

For `Cc1ccc(C(=O)N[C@@H]2C(=O)N[C@H](C(C)C)C(=O)N3CCC[C@H]3C(=O)N(C)CC(=O)N(C)[C@@H](C(C)C)C(=O)O[C@@H]2C)c2c1Oc1c(c(C(=O)N[C@@H]3C(=O)N[C@H](C(C)C)C(=O)N4CCC[C@H]4C(=O)N(C)CC(=O)N(C)[C@@H](C(C)C)C(=O)O[C@@H]3C)c3nc(-c4c(F)c(F)c(F)c(F)c4F)c(=O)oc3c1C)N2`, the Cures (Mus musculus) was 1, the IC50 (CCRF-CEM) was 0.64 µg/mL (≈ 0.438 µM) and the ILS (P388 [13]) was 186%. It also gave an MST (P388 [14]) of 31.5 days.
